Reference: ChEMBL document CHEMBL4732146, “Nitric oxide-donating and reactive oxygen species-responsive prochelators based on 8-hydroxyquinoline as anticancer agents” (Eur J Med Chem, 2021)
pIC50: −log10 of the molar value. The source made the active and inactive calls. No cut-off for these calls is given here.

Key:
[1] = Stability of compound in pH 10 PBS buffer assessed as parent compound remaining measured after 24 hrs by RP-HPLC analysis; assay type: physicochemical; details: read-out: Stabilty
Procedure, shortened: (§1)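 Compound (1 µM) stirred at 37 °C either in PBS (pH 5.0, 7.4 or 10.0) containing 5% DMSO or in DMEM with 10% FBS. Aliquots were analysed by RP-HPLC (0.1% TFA water/methanol gradient, 256 nm) for remaining intact compound, up to 24 h.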

[2] = tested on: SW1990; assay: Induction of apoptosis in human SW1990 cells at 12 uM measured after 24 hrs in presence of ROS quencher NAC by Annexin V-FITC/propidium iodide staining based flow cytometry; assay type: functional, cell-based
Procedure, shortened: (§2)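 SW1990 cells seeded 5 × 10⁵ per well and grown 24 h, then treated 24 h at 8 or 12 µM. Optional 1 h pretreatment with 20 mM NAC or 50 µM carboxyl-PTIO before 12 µM treatment. Cells stained with annexin V-FITC 15 min and PI 5 min at room temperature in the dark, then analysed by flow cytometry. Mean ± SD, n = 3.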

[3] = tested on: SW1990; assay: Cytotoxicity against human SW1990 cells assessed as reduction in cell viability measured after 48 hrs in presence of FeCl3 by MTT assay; assay type: functional, cell-based; details: SW1990, 48 h
Procedure, shortened: (§3)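 Cells seeded 6 × 10⁴ per well, cultured 24 h at 37 °C under 5% CO₂, then exposed to compound for 48 h, with or without 50 µM CuCl₂ or FeCl₃ co-incubation. MTT added for 4 h at 37 °C, formazan dissolved in DMSO, A490 read. IC50 reported as mean (SD), n = 3.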

[4] = Metal chelating activity assessed as compound-Cu2+ complex formation at 50 uM measured after 40 mins in absence of H2O2 by UV spectrophotometric method
Procedure, shortened: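 Stock in DMSO diluted into PBS (10 mM, pH 7.4) to a final 50 µM, with 50 µM CuCl₂ added and no H₂O₂. UV spectrum recorded over 40 min at room temperature.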

[5] = Stability of compound in presence of GSH at 100 uM measured after 1 hr by RP-HPLC analysis; assay type: physicochemical
Procedure, shortened: (§4)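 Compound (100 µM) incubated at 37 °C for 1 h with one of: ROS species (1 mM), NO solution (1 mM), GSH (200 µM), CuCl₂ (10 µM) or FeCl₃ (10 µM). Percent decomposed was determined by RP-HPLC (ODS column, 0.1% TFA water/methanol gradient, 1 mL/min, 256 nm).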

[6] = tested on: PANC-1; assay: Cytotoxicity against human PANC-1 cells assessed as reduction in cell viability measured after 48 hrs in presence of FeCl3 by MTT assay; assay type: functional, cell-based; details: PANC-1, 48 h; procedure, shortened: as §3
[7] = Stability of compound in DMEM with 10% fetal bovine serum assessed as parent compound remaining measured after 24 hrs by RP-HPLC analysis; assay type: cell-free; procedure, shortened: as §1
[8] = tested on: SW1990; assay: Induction of mitochondrial membrane potential loss in human SW1990 cells at 8 to 12 uM measured after 24 hrs by JC1 staining based flow cytometry; assay type: functional, cell-based; details: dose 8-12 µM
Procedure, shortened: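 SW1990 cells seeded at 5 × 10⁵ per well, grown 24 h, then exposed to compound for 24 h. Stained with JC-1 per kit instructions. Flow cytometry gave the percentage of cells with healthy or collapsed mitochondrial membrane potential. Mean ± SD, n = 3.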

[9] = Cytotoxicity against human H6C7 cells assessed as reduction in cell viability measured after 48 hrs by MTT assay; assay type: cell-based; details: H6C7, 48 h; procedure, shortened: as §3
[10] = tested on: SW1990; assay: Induction of apoptosis in human SW1990 cells assessed as increase in Bax-2 expression at 8 to 12 uM measured after 24 hrs by Western blot analysis; assay type: functional, cell-based; details: dose 8-12 µM
Procedure, shortened: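 SW1990 cells seeded 5 × 10⁵ per well and grown 24 h at 37 °C, then treated 24 h. Lysates quantified by BCA, resolved by SDS-PAGE and transferred to nitrocellulose. Blocked in 5% milk, probed overnight at 4 °C for cleaved caspase-3, cleaved caspase-9, Bax and Bcl-2, then HRP secondary 2 h. ECL detection.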

[11] = Drug metabolism in human SW1990 cells assessed as nitric oxide release by measuring increase in 3-nitrotyrosine-containing cytochrome-c expression at 8 to 12 uM measured after 24 hrs by Western blot analysis; assay type: ADME, cell-based; details: sw1990, 24 h
Procedure, shortened: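 SW1990 cells treated 24 h, or pretreated 1 h with carboxyl-PTIO (50 µM) before 24 h treatment. Mitochondrial proteins extracted and lysed (30 µg/lane), run on SDS-PAGE, blotted to PVDF and probed with anti-3-nitrotyrosine antibody. Mean ± SD, n = 3.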

[12] = Metal chelating activity assessed as compound-Cu2+ complex formation by measuring change in wavelength at 50 uM measured after 40 mins in presence of H2O2 by UV spectrophotometric method
Procedure, shortened: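 Compound at 50 µM final in PBS (10 mM, pH 7.4) with 50 µM CuCl₂ and H₂O₂ (500 µM, 10 eq.). UV spectrum tracked over 40 min at room temperature, following peaks at 240, 382 and 210 nm.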

[13] = tested on: SW1990; assay: Cell cycle arrest in human SW1990 cells assessed as increase in accumulation at G1-phase at 12 uM measured after 24 hrs by propidium iodide staining based flow cytometry; assay type: functional
Procedure, shortened: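 SW1990 cells seeded 5 × 10⁵ per well, grown 24 h, then treated 24 h. Washed in ice-cold PBS, fixed ≥24 h in ice-cold 70% alcohol, RNase A treated, PI-stained 30 min at 4 °C in the dark. DNA content read by flow cytometry to give cycle distribution. Mean ± SD, n = 3.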

[14] = tested on: SW1990; assay: Antitumor activity against human SW1990 cells xenografted in Balb/c nude mouse assessed as tumor growth inhibition at 20 mg/kg, iv administered every 3 days measured after 21 days relative to control; assay type: functional; details: 504 h, time 21 day, read-out: TGI
Procedure, shortened: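 Male BALB/c nude mice, 3–5 weeks old, given 1 × 10⁷ SW1990 cells subcutaneously; when tumors reached about 65 mm³, randomised to groups of eight. Saline vehicle control, dosing intravenously every three days. Tumor size monitored every two days for three weeks; tumors dissected at sacrifice on day 21, volume = d² × D/2 (d smallest, D largest diameter). Mean ± SD.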

[15] = tested on: SW1990; assay: Induction of apoptosis in human SW1990 cells at 8 to 12 uM measured after 24 hrs by Annexin V-FITC/propidium iodide staining based flow cytometry; assay type: functional, cell-based; details: dose 8-12 µM; procedure, shortened: as §2
[16] = tested on: PANC-1; assay: Cytotoxicity against human PANC-1 cells assessed as reduction in cell viability measured after 48 hrs by MTT assay; assay type: functional, cell-based; details: PANC-1, 48 h; procedure, shortened: as §3
[17] = Prodrug activation in NO at 100 uM measured after 1 hr by RP-HPLC analysis; procedure, shortened: as §4
[18] = tested on: SW1990; assay: Cytotoxicity against human SW1990 cells assessed as reduction in cell viability measured after 48 hrs in presence of 10 to 50 uM Cu2+ by MTT assay; assay type: functional, cell-based; details: dose 10-50 µM
[19] = Stability of compound in presence of Fe3+ at 100 uM measured after 1 hr by RP-HPLC analysis; assay type: physicochemical; procedure, shortened: as §4
[20] = Metal chelating activity assessed as compound-Cu2+ complex stoichiometry ratio of […] after 1 hr by Job's plot analysis

O=C(NCCCOc1no[n+]([O-])c1S(=O)(=O)c1ccccc1)c1ccc2cccc(OCc3ccc(B(O)O)cc3)c2n1
remaining at 24 h [1]: > 80%
Activity [2]: inactive
pIC50 [3]: 4.81
Activity [4]: inactive
Stabilty [5]: Stable
pIC50 [6]: 4.76
Stability [7]: > 80%
Activity [8]: Active
pIC50 [9]: < 4.30
Activity [10]: Active
Drug metabolism [11]: Metabolite_Detected
Activity [12]: 210 nm
Activity [13]: Active
inhibition in vivo at 20 mg/kg [14]: 61.8%
Activity [15]: Active
pIC50 [16]: 4.98
Drug metabolism [17]: Metabolite_Notdetected
Activity [18]: Dose-dependent effect
Stabilty [19]: Stable
Ratio [20]: 0.64
